Active and inactive are the calls of the source. No cut-off for these calls is given here.
What follows are compounds tested on Monkey (assay: Effective dose for interruption of pregnancy in greater than 90% of the monkeys). Settings: not given.
Assay type: functional, Cercopithecidae
Summary of the method: (§1)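 Pregnant monkeys dosed once daily on days 50–54 of pregnancy; group size two to six or more monkeys. Effective dose, in mg per monkey per day, is the dose interrupting pregnancy in more than 90% of monkeys.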

**Q.** How did the MED90 turn out when `CC1C[C@H]2[C@@H]3CCC(O)C3(C)CC[C@@H]2C2(C)C[C@@H](C#N)C(=O)C3O[C@]132` (stereo partly specified) was run?
**A.** 500 mg monkey-1 day-1

**Q.** How did the MED90 turn out when `CC12CC[C@H]3[C@@H](CC[C@@]45OC4C(=O)[C@H](C#N)CC35C)[C@@H]1CCC2O` (stereo partly specified) was run?
**A.** 1000 mg monkey-1 day-1

**Q.** How did the MED90 turn out when `CC12O[C@]13CC[C@@H]1[C@H](CCC4(C)[C@H]1CC[C@]4(C)O)C3(C)C[C@@H](C#N)C2=O` (stereo partly specified) was run?
**A.** 250 mg monkey-1 day-1

**Q.** How did the MED90 turn out when `CC12CC[C@H]3[C@@H](CC[C@@]45OC4C(=O)[C@H](C#N)CC35C)[C@@H]1CC[C@]2(C)O` (stereo partly specified) was run?
**A.** 250 mg monkey-1 day-1

**Q.** `CC12CC[C@H]3[C@@H](CC[C@@]45OC4(C)C(=O)[C@H](C#N)CC35C)[C@@H]1CCC2O` (stereo partly specified) was tested. Which MED90 did it give?
**A.** >500 mg monkey-1 day-1

**Q.** With `CC1(C)C2=CCC3C(CCC4(C)C3CC[C@]4(C)O)C2(C)Cc2cnoc21` (stereo partly specified) as the compound, how does the MED90 read?
**A.** >1000 mg monkey-1 day-1

The compounds below were run on Monkey (assay: Effective dose for interruption of pregnancy in greater than 90% of the monkeys; IN-Inactive). Settings: Cercopithecidae.
Assay type: functional, organism-based
Summary of the method: as §1

**Q.** For `CC12O[C@]13CCC1C(CCC4(C)C1CC[C@]4(C)O)C3(C)Cc1cnoc12` (stereo partly specified), which MED90 is on record?
**A.** inactive

**Q.** With `CC1(C)C(=O)[C@H](C#N)CC2(C)C1=CCC1C2CCC2(C)C1CC[C@]2(C)O` (stereo partly specified) as the compound, how does the MED90 read?
**A.** inactive

Each compound was assayed on Monkey (assay: Effect of compound on plasma level of cortisol in ACTH treated rhesus monkey when administered orally). Settings: Cercopithecidae, in Macaca mulatta, po, read-out: MED.
Assay type: functional

**Q.** Which minimal effective dose does the source give for `CC12CC[C@H]3[C@@H](CC[C@@]45OC4C(=O)[C@H](C#N)CC35C)[C@@H]1CCC2O` (stereo partly specified) here?
**A.** 10 mg/kg

**Q.** For `CC12O[C@]13CC[C@@H]1[C@H](CCC4(C)[C@H]1CC[C@]4(C)O)C3(C)C[C@@H](C#N)C2=O` (stereo partly specified), which minimal effective dose is on record?
**A.** 250 mg/kg

**Q.** Which minimal effective dose does the source give for `CC12CC[C@H]3[C@@H](CC[C@@]45OC4C(=O)[C@H](C#N)CC35C)[C@@H]1CC[C@]2(C)O` (stereo partly specified) here?
**A.** 10 mg/kg

**Q.** With `CC12CC[C@H]3[C@@H](CC[C@@]45OC4(C)C(=O)[C@H](C#N)CC35C)[C@@H]1CCC2O` (stereo partly specified) as the compound, how does the minimal effective dose read?
**A.** 250 mg/kg

Each compound was assayed on Rattus norvegicus (assay: Effect of compound on plasma level of corticosterone in ACTH treated pseudopregnant rats when administered orally). Settings: po, read-out: MED.
Assay type: functional
Summary of the method: (§2)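 Pseudopregnant rats stimulated with ACTH; single oral dose, groups of seven rats. Plasma progesterone and corticosterone measured; MED in mg/kg po is the single dose giving a significant (p < 0.01) fall versus stimulated control levels.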

**Q.** `CC12CC[C@H]3[C@@H](CC[C@@]45OC4C(=O)[C@H](C#N)CC35C)[C@@H]1CCC2O` (stereo partly specified) was tested. Which minimal effective dose did it give?
**A.** 50 mg/kg

**Q.** `CC12O[C@]13CC[C@@H]1[C@H](CCC4(C)[C@H]1CC[C@]4(C)O)C3(C)C[C@@H](C#N)C2=O` (stereo partly specified) was tested. Which minimal effective dose did it give?
**A.** 20 mg/kg

**Q.** With `CC12CC[C@H]3[C@@H](CC[C@@]45OC4C(=O)[C@H](C#N)CC35C)[C@@H]1CC[C@]2(C)O` (stereo partly specified) as the compound, how does the minimal effective dose read?
**A.** 50 mg/kg

**Q.** `CC12CC[C@H]3[C@@H](CC[C@@]45OC4(C)C(=O)[C@H](C#N)CC35C)[C@@H]1CCC2O` (stereo partly specified) was tested. Which minimal effective dose did it give?
**A.** 50 mg/kg

The compounds below were run on Rattus norvegicus (assay: Effect of compound on plasma level of progesterone in ACTH treated pseudopregnant rats when administered orally). Settings: po, read-out: MED.
Assay type: functional
Summary of the method: as §2

**Q.** `CC12CC[C@H]3[C@@H](CC[C@@]45OC4C(=O)[C@H](C#N)CC35C)[C@@H]1CCC2O` (stereo partly specified) was tested. Which minimal effective dose did it give?
**A.** 500 mg/kg

**Q.** How did the minimal effective dose turn out when `CC12O[C@]13CC[C@@H]1[C@H](CCC4(C)[C@H]1CC[C@]4(C)O)C3(C)C[C@@H](C#N)C2=O` (stereo partly specified) was run?
**A.** 20 mg/kg

**Q.** `CC12CC[C@H]3[C@@H](CC[C@@]45OC4C(=O)[C@H](C#N)CC35C)[C@@H]1CC[C@]2(C)O` (stereo partly specified) was tested. Which minimal effective dose did it give?
**A.** 500 mg/kg

**Q.** With `CC12CC[C@H]3[C@@H](CC[C@@]45OC4(C)C(=O)[C@H](C#N)CC35C)[C@@H]1CCC2O` (stereo partly specified) as the compound, how does the minimal effective dose read?
**A.** 5 mg/kg

These compounds were tested on Rattus norvegicus (assay: Minimum effective dose for 100% interruption of pregnancy in rat when compound was administered perorally). Settings: not given.
Assay type: functional
Summary of the method: (§3)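 Pregnant rats given a single oral dose on day 10 of pregnancy, seven rats per group. MED, in mg/kg po, is the minimum dose giving 100% interruption of pregnancy.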

**Q.** Which MED10 does the source give for `CC12O[C@]13CCC1C(CCC4(C)C1CC[C@]4(C)O)C3(C)Cc1cnoc12` (stereo partly specified) here?
**A.** 192 mg/kg

**Q.** `CC12CCC3C(CC[C@@]45OC4c4oncc4CC35C)C1CC[C@]2(C)O` (stereo partly specified) was tested. Which MED10 did it give?
**A.** >500 mg/kg

**Q.** For `CC12C[C@@H](C#N)C(=O)C=C1CCC1C2CCC2(C)C(O)CCC12` (stereo partly specified), which MED10 is on record?
**A.** 1000 mg/kg

**Q.** For `CC12CCC3C(CC[C@@]45OC4c4oncc4CC35C)C1CCC2O` (stereo partly specified), which MED10 is on record?
**A.** >500 mg/kg

**Q.** `CC1C[C@H]2[C@@H]3CCC(O)C3(C)CC[C@@H]2C2(C)C[C@@H](C#N)C(=O)C3O[C@]132` (stereo partly specified) was tested. Which MED10 did it give?
**A.** 12 mg/kg

**Q.** How did the MED10 turn out when `CC12CC[C@H]3[C@@H](CC[C@@]45OC4C(=O)[C@H](C#N)CC35C)[C@@H]1CCC2O` (stereo partly specified) was run?
**A.** 500 mg/kg

**Q.** `CC1CC2C3CCC(O)C3(C)CCC2C2(C)Cc3cnoc3C3O[C@]132` (stereo partly specified) was tested. Which MED10 did it give?
**A.** >500 mg/kg

**Q.** How did the MED10 turn out when `CC12CCC3C(CC[C@@]45OC4(C)c4oncc4CC35C)C1CCC2O` (stereo partly specified) was run?
**A.** >500 mg/kg

**Q.** Which MED10 does the source give for `CC1(C)C(=O)[C@H](C#N)CC2(C)C1=CCC1C2CCC2(C)C1CC[C@]2(C)O` (stereo partly specified) here?
**A.** 6 mg/kg

**Q.** `CC12O[C@]13CC[C@@H]1[C@H](CCC4(C)[C@H]1CC[C@]4(C)O)C3(C)C[C@@H](C#N)C2=O` (stereo partly specified) was tested. Which MED10 did it give?
**A.** 50 mg/kg

**Q.** Which MED10 does the source give for `CC12CC[C@H]3[C@@H](CC[C@@]45OC4C(=O)[C@H](C#N)CC35C)[C@@H]1CC[C@]2(C)O` (stereo partly specified) here?
**A.** 500 mg/kg

**Q.** For `CC12CC[C@H]3[C@@H](CC[C@@]45OC4(C)C(=O)[C@H](C#N)CC35C)[C@@H]1CCC2O` (stereo partly specified), which MED10 is on record?
**A.** 125 mg/kg

**Q.** For `CC1(C)C2=CCC3C(CCC4(C)C3CC[C@]4(C)O)C2(C)Cc2cnoc21` (stereo partly specified), which MED10 is on record?
**A.** 25 mg/kg

These compounds were tested on Rattus norvegicus (assay: Minimum effective dose for 100% interruption of pregnancy in rat when compound was administered perorally; IN-Inactive). Settings: not given.
Assay type: functional, organism-based
Summary of the method: as §3

**Q.** How did the MED10 turn out when `CC12CC[C@H]3[C@@H](CC[C@@]45OC4C(=O)CCC35C)[C@@H]1CCC2O` (stereo partly specified) was run?
**A.** inactive

**Q.** For `CC12CC[C@H]3[C@@H](CCC4CC(=O)[C@H](C#N)CC43C)[C@@H]1CCC2O` (stereo partly specified), which MED10 is on record?
**A.** inactive

**Q.** For `CC12CC[C@H]3[C@@H](CC[C@]45OC4C(=O)[C@@H](C#N)CC35C)[C@@H]1CCC2O` (stereo partly specified), which MED10 is on record?
**A.** inactive

— ChEMBL document CHEMBL1122694, “Steroidogenesis inhibitors. 1. Adrenal inhibitory and interceptive activity of trilostane and related compounds” (1984)
